Source: ChEMBL document CHEMBL1134139, “Synthesis and biological activity of novel macrocyclic antifungals. modification of the tyrosine moiety of the lipopeptidolactone FR901469” (2001)
Values after ≈ are worked out from the molar mass of the structure shown. Numbered stars: 1 amine (or outer) side, 2 acyl side, 3 side chain; on linkers, the order of the positions; unused ones are H or OH. Bridge positions count the residues as written; N and C are the ends. Square brackets hold non-standard residues; d marks the D form. Peptide text beside a SMILES is read from it. ξ: configuration not given here. X2 = O=C(CCC(=O)N1CCNCC1)Nc1cc(C[C@H](N[*:1])C(=O)[*:2])ccc1O; X3 = O=C(O)CCC(=O)Nc1cc(C[C@H](N[*:1])C(=O)[*:2])ccc1O; Gln(3R-OH) = NC(=O)C[C@@H](O)[C@H](N)C(=O)O; X1 = CCCCCCCCCCCCC[C@H](CC(=O)[*:1])O[*:2]; Pro(3S-OH) = O=C(O)[C@H]1NCC[C@@H]1O; Hyp = O=C(O)[C@@H]1C[C@@H](O)CN1; Orn = NCCC[C@H](N)C(=O)O; ξA = CC(N)C(=O)O

Experiments:
Candida albicans [1] = assay: In vitro antifungal activity against Candida albicans FP579 by agar dilution method using Sabouraud Dextrose agar.; format: functional
How it was run: (§1)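 Agar dilution on Sabouraud Dextrose agar. MIC taken as the lowest concentration that inhibits visible growth.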

[2] = tested on: Meyerozyma guilliermondii; assay: In vitro antifungal activity against Candida guilliermondii FP587 by agar dilution method using Sabouraud Dextrose agar.; format: functional; how it was run: as §1
Candida albicans [3] = assay: In vitro Antifungal activity against Candida albicans FP633 by agar dilution method using Sabouraud Dextrose agar.; format: functional; how it was run: as §1
Candida tropicalis = assay: In vitro antifungal activity against Candida tropicalis 8001 by agar dilution method using Sabouraud Dextrose agar.; format: functional; how it was run: as §1
Candida parapsilosis = assay: In vitro antifungal activity against Candida parapsilosis 15001 by agar dilution method using Sabouraud Dextrose agar.; format: functional; settings: Lodderomyces parapsilosis; how it was run: as §1
Mus musculus [4] = species: Mus musculus; assay: Ability to hemolyze ICR mouse RBCs at 1 mg/mL using microtiter red blood cell hemolysis assay.
Candida albicans [5] = assay: In vitro antifungal activity against Candida albicans 13004 by broth microdilution method; format: functional
How it was run: (§2)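 Broth microdilution run to NCCLS M27-A guidelines. MIC read per that standard.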

Aspergillus fumigatus [6] = assay: In vitro antifungal activity against Aspergillus fumigatus 8004 by broth microdilution method; format: functional; how it was run: as §2
Candida albicans [7] = assay: In vitro antifungal activity against Candida albicans FP633 by broth microdilution method; format: functional; how it was run: as §2
Aspergillus fumigatus [8] = assay: In vitro antifungal activity against Aspergillus fumigatus FP1305 by broth microdilution method; format: functional; how it was run: as §2
Mus musculus [9] = assay: Compound was evaluated in vivo for antifungal activity and efficacy in disseminated murine candidiasis was determined; format: functional
[10] = Candida tropicalis, read-out: MIC

| Structure (SMILES) | MIC (Candida albicans [1]) [µg/mL] | MIC [2] [µg/mL] | MIC (Candida albicans [3]) [µg/mL] | MIC (Candida tropicalis) [µg/mL] | MIC (Candida tropicalis; [10]) [µg/mL] | MIC (Candida parapsilosis) [µg/mL] | Hemolytic activity (Mus musculus [4]) [%] | MIC (Candida albicans [5]) [µg/mL] | MIC (Aspergillus fumigatus [6]) [µg/mL] | MIC (Candida albicans [7]) [µg/mL] | MIC (Aspergillus fumigatus [8]) [µg/mL] | ED50 (Mus musculus [9]) [mg/kg] |
| --- | --- | --- | --- | --- | --- | --- | --- | --- | --- | --- | --- | --- |
| CCCCCCCCCCCCC[C@H](CC(=O)N[C@@H](C(=O)N[C@H](C)C(=O)N[C@@H](Cc1ccc(O)c(Cl)c1)C(=O)N[C@H](C(=O)N1C[C@H](O)C[C@H]1C(=O)N[C@@H](C(=O)N[C@H](C(=O)N1CC[C@H](O)[C@H]1C(=O)N[C@H](C(=O)NCC(=O)N[C@@H](C(N)=O)[C@@H](C)O)[C@H](O)CC(N)=O)[C@@H](C)O)[C@@H](C)O)C(C)C)[C@@H](C)O)OC(=O)[C@@H](C)CCCN | 0.78 (≈ 0.492 µM) | 0.78 (≈ 0.492 µM) | 0.39 (≈ 0.246 µM) | 0.78 (≈ 0.492 µM) | 0.78 (≈ 0.492 µM) | 0.78 (≈ 0.492 µM) | 97 | – | – | – | – | – |
| CCCCCCCCCCCCC[C@H](CC(=O)N[C@@H](C(=O)N[C@H](C)C(=O)N[C@@H](Cc1ccc(O)c(NC(=O)[C@H](N)Cc2c[nH]cn2)c1)C(=O)N[C@H](C(=O)N1C[C@H](O)C[C@H]1C(=O)N[C@@H](C(=O)N[C@H](C(=O)N1CC[C@H](O)[C@H]1C(=O)N[C@H](C(=O)NCC(=O)N[C@@H](C(N)=O)[C@@H](C)O)[C@H](O)CC(N)=O)[C@@H](C)O)[C@@H](C)O)C(C)C)[C@@H](C)O)OC(=O)[C@@H](C)CCCN | – | – | – | – | – | – | 65 | 2 (≈ 1.18 µM) | 2 (≈ 1.18 µM) | 2 (≈ 1.18 µM) | 2 (≈ 1.18 µM) | – |
| CCCCCCCCCCCCC[C@H](CC(=O)N[C@@H](C(=O)N[C@H](C)C(=O)N[C@@H](Cc1ccc(O)c(NC(=O)CCN)c1)C(=O)N[C@H](C(=O)N1C[C@H](O)C[C@H]1C(=O)N[C@@H](C(=O)N[C@H](C(=O)N1CC[C@H](O)[C@H]1C(=O)N[C@H](C(=O)NCC(=O)N[C@@H](C(N)=O)[C@@H](C)O)[C@H](O)CC(N)=O)[C@@H](C)O)[C@@H](C)O)C(C)C)[C@@H](C)O)OC(=O)[C@@H](C)CCCNC(C)=O.Cl | 1.56 | 1.56 | 1.56 | 1.56 | 1.56 | 1.56 | 23 | – | – | – | – | – |
| CCCCCCCCCCCCC[C@H](CC(=O)N[C@@H](C(=O)N[C@H](C)C(=O)N[C@@H](Cc1ccc(OCC(=O)NCCCn2ccnc2)cc1)C(=O)N[C@H](C(=O)N1C[C@H](O)C[C@H]1C(=O)N[C@@H](C(=O)N[C@H](C(=O)N1CC[C@H](O)[C@H]1C(=O)N[C@H](C(=O)NCC(=O)N[C@@H](C(N)=O)[C@@H](C)O)[C@H](O)CC(N)=O)[C@@H](C)O)[C@@H](C)O)C(C)C)[C@@H](C)O)OC(=O)[C@@H](C)CCCN.Cl | – | – | – | – | – | – | 53 | 2 | 2 | 1 | 1 | – |
| CCCCCCCCCCCCC[C@@H]1CC(=O)N[C@@H]([C@@H](C)O)C(=O)N[C@@H](C)C(=O)N[C@@H](Cc2ccc(O)c(NC(=O)CCC(=O)O)c2)C(=O)N[C@@H](C(C)C)C(=O)N2C[C@H](O)C[C@H]2C(=O)N[C@@H]([C@@H](C)O)C(=O)N[C@@H]([C@@H](C)O)C(=O)N2CC[C@H](O)[C@H]2C(=O)N[C@@H]([C@H](O)CC(N)=O)C(=O)NCC(=O)N[C@@H]([C@@H](C)O)C(=O)N[C@@H](CCCN)C(=O)O1 (TA[X3]V[Hyp]TT[Pro(3S-OH)][Gln(3R-OH)]GT[Orn]; linker N-C via X1) | – | – | – | – | – | – | 79 | 1 (≈ 0.606 µM) | 0.5 (≈ 0.303 µM) | 0.5 (≈ 0.303 µM) | 0.25 (≈ 0.152 µM) | – |
| CCCCCCCCCCCCC[C@@H]1CC(=O)N[C@@H]([C@@H](C)O)C(=O)NC(C)C(=O)N[C@@H](Cc2ccc(O)c(NC(=O)CCC(=O)N3CCNCC3)c2)C(=O)N[C@@H](C(C)C)C(=O)N2C[C@H](O)C[C@H]2C(=O)N[C@@H]([C@@H](C)O)C(=O)N[C@@H]([C@@H](C)O)C(=O)N2CC[C@H](O)[C@H]2C(=O)N[C@@H]([C@H](O)CC(N)=O)C(=O)NCC(=O)N[C@@H]([C@@H](C)O)C(=O)N[C@@H](CCCN)C(=O)O1 (stereo partly drawn) (T[ξA][X2]V[Hyp]TT[Pro(3S-OH)][Gln(3R-OH)]GT[Orn]; linker N-C via X1) | – | – | – | – | – | – | 46 | 1 (≈ 0.582 µM) | 1 (≈ 0.582 µM) | 1 (≈ 0.582 µM) | 0.5 (≈ 0.291 µM) | 0.97 |
| C[C@@H]1[C@H](O)[C@@H](C)/C=C/C=C/C=C/C=C/C=C/C=C/C=C/[C@H](O[C@@H]2O[C@H](C)[C@@H](O)[C@H](N)[C@@H]2O)C[C@@H]2O[C@](O)(C[C@@H](O)C[C@@H](O)[C@H](O)CC[C@@H](O)C[C@@H](O)CC(=O)O[C@H]1C)C[C@H](O)[C@H]2C(=O)O [AMPHOTERICIN B] | – | – | – | – | – | – | – | – | – | – | – | 0.132 |
| OC(Cn1cncn1)(Cn1cncn1)c1ccc(F)cc1F [FLUCONAZOLE] | – | – | – | – | – | – | – | – | – | – | – | > 20 |
